An excerpt weighted towards active compounds, which were near 1.9% of everything screened.
TAG inh = inhibitors of triacylglycerol accumulation; inhibition, % at 12.5 µM; H9c2 cells, Nile Red lipid (TAG) fluorescence; cells loaded with 200 µM oleic acid; AID 651582; 230,000 tested, 0.66% active;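 active = pattern-corrected inhibition of lipid staining of at least 50% with the nuclear-stain viability signal not falling by more than 50%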;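 also: 0% = DMSO wells and 100% = triacsin C control wells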
APP 5UTR inh = APP translation inhibition; SH-SY5Y APP 5'UTR-luciferase reporter, luminescence; 190,000 tested, 0.82% active; inhibition, % at 2 µM;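 active = inhibition above a set limit, derived from the sample mean plus 3 SD, cut at about 45% in these data; inconclusive = one replicate passes the limit while the other fails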
Jurkat NFkB inh = lowers PMA/ionomycin-induced NF-kB signal in Jurkat cells; 330,000 tested, 0.53% active; PMA/ionomycin-induced NF-kB luciferase reporter, luminescence; inhibition, % at 4 µM; in the data active = inhibition above about 50%
Hep lipid drop = hepatic lipid droplet formation modulation; AML12 mouse hepatocytes, oleate lipid droplets, BODIPY imaging; inhibition, % at 6.5 µM; 240,000 tested, 0.4% active; AID 1656;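 active = lipid droplet intensity inhibited by at least 50%, with more than 500 cells counted; inconclusive = wells with under 300 cells, treated as cytotoxic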
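Assay system: AML12 hepatocytes (mouse); Probe or stimulus: oleic acid at 100 µM to induce lipid droplet formation; Dosing: compound at 6.5 µM only; Schedule: compound with oleate, overnight; Detection: fluorescence imaging, 20x objective, two fields per well; Measure: % inhibition of lipid droplet signal.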
697 NFkB inh = lowers PMA/ionomycin-induced NF-kB signal in 697 B cells; 697 B-cell NF-kB luciferase reporter, 16 h; inhibition, % at 4 µM; 330,000 tested, 0.33% active; in the data active = inhibition above about 35%
aSyn 5UTR inh = MLPCN primary screen, SNCA 5' untranslated region | alpha-synuclein 5'UTR reporter, inhibitor activity | inhibition, % (tested at 7.5 µM) | 300,000 tested, 0.82% active | AID 1813; in the data active = inhibition above about 60%; inconclusive = no clear call, values can overlap the other calls;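 also: H4 neuroglioblastoma cells stably carrying SNCA 5'UTR luciferase fusion; 0% = DMSO wells and 100% = positive control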
Jurkat NFkB conf = inhibitors of the PMA/ionomycin-induced NF-kB reporter in Jurkat cells, retest | shares compounds with Jurkat NFkB inh | Jurkat NF-kB luciferase, 16 h | inhibition, % at 4 µM | 2,700 tested, 27% active | AID 435020;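 active = inhibition reaching about 45% at 4 µM in either replicate, limit read from the data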;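 also: plate controls were PMA/ionomycin stimulated DMSO wells for no effect and unstimulated DMSO wells for full effect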
The depositor's hits bear a star; i = inactive; ? = inconclusive; nt = no result given.

SMILES | TAG inh | APP 5UTR inh | Jurkat NFkB inh | Hep lipid drop | 697 NFkB inh | aSyn 5UTR inh | Jurkat NFkB conf
CSc1ccc(-c2cccc3nncn23)cc1 | 11.0 | nt | nt | nt | nt | nt | nt
Cc1cccc(N2CCN(C(=O)c3ccc(S(=O)(=O)N(C)c4ccccc4)cc3)CC2)c1C | 6.5 | nt | 57.8* | nt | -39.2 | nt | 40.3
O=C(Nc1ccc(S(=O)(=O)N2CCOCC2)cc1)c1cccs1 | -24.0 | 0.5 | 6.6 | -1.7 | -8.3 | -9.8 | nt
COc1cc(NC(=O)Cc2ccccc2)ccc1NC(=O)c1ccccc1 | -6.7 | nt | 1.6 | 3.5 | -4.2 | -7.9 | nt
c1ccc(-c2sc3ccccc3c2-c2ccc(OCCN3CCCCC3)cc2)cc1 | 17.4 | nt | -4.6 | nt | 6.2 | nt | nt
COc1cc(/C=C2\SC(=O)NC2=O)ccc1Oc1ccc([N+](=O)[O-])cc1[N+](=O)[O-] | -16.6 | 15.2 | -3.7 | -36.0 | 25.0 | -35.6 | nt
Cc1cc(C)nc(SCc2nnc(SCC(=O)N3CCCc4ccccc43)o2)n1 | nt | -6.7 | -10.1 | nt | 11.3 | 17.4 | nt
O=C(Nc1cccc(O)c1)c1cc(-c2cccs2)on1 | nt | nt | -151.8 | 1.7 | 12.9 | -37.7 | -35.8
Cc1ccc2nc(SCC(=O)Nc3cc(C(F)(F)F)ccc3N3CCOCC3)[nH]c2c1 | 46.2 | 94.4* | 52.0* | -40.6 | -46.7 | 95.8* | 56.1*
C=CCOC(=O)C1=C(C)NC(SCC(N)=O)=C(C#N)C1c1ccc(C)cc1 (stereo unspecified) | -8.1 | nt | -0.7 | 4.2 | -6.3 | 8.0 | nt
CC#CC(=O)N1CCC(n2nccc2NC(=O)c2ccc3c(c2)OCO3)CC1 | 38.1 | nt | 74.0* | 0.0 | 9.0 | -83.0 | 35.9
O=C(O)c1ccc(N/N=C/c2ccc3c(c2)OCO3)cc1 | nt | 31.0 | 75.2* | -7.0 | 29.3 | 94.3* | 43.1
COc1cccc(-c2cc(C(=O)Nc3cccc(O)c3)no2)c1 | nt | -106.0 | -162.1 | nt | 1.5 | 13.6 | -132.8
O=C(Nc1ccc(N2CCCCC2)cc1)c1ccccn1 | -5.2 | 41.0 | 66.7* | -0.4 | 20.7 | 113.8* | 68.9*
O=C(c1c(Cl)nc2sccn12)N1CCN(c2cccc(Cl)c2)CC1 | nt | 94.1* | 60.6* | nt | -3.8 | 33.6 | 47.4
CN1CCCN(C(=O)CNC(=O)c2ccc(Cl)cc2Cl)CC1 | 13.1 | nt | -5.2 | nt | 2.3 | nt | nt
O=C(c1nn(Cc2ccccc2)c(=O)c2ccccc12)N1CCN(C/C=C/c2ccccc2)CC1 | -13.2 | -5.4 | 11.4 | nt | -9.4 | -0.2 | nt
COc1ccc(C)cc1NC(=O)CSc1ccc(-c2ccccn2)nn1 | -28.6 | nt | 53.0* | 25.5 | -5.2 | 16.1 | 20.1
C#CC[N+](C)(C)CCCCCCCCCCCC | -20.3 | -1.0 | 70.5* | -33.7 | 30.4 | 77.0* | 51.9*
O=C(NNC(=S)NC(=O)c1cccnc1)c1ccc(F)cc1 | 6.2 | nt | 4.2 | -19.4 | -2.6 | -10.7 | nt
CCn1c2ccccc2c2cc(NC(=O)c3cc(OC)c(OC)c(OC)c3)ccc21 | nt | 7.5 | 57.5* | nt | -140.3 | -23.4 | 51.0*
COC(=O)c1[nH]c2ccc(F)cc2c1NS(=O)(=O)c1ccc(OC)cc1 | nt | 88.6* | 65.5* | -15.1 | -44.5 | 99.5* | 47.4*
O=C1Nc2cccc3c2N(CCC3)C2=C1CCC2 | 0.4 | nt | nt | nt | nt | nt | nt
COc1ccc2c(C)nc(Nc3nc(-c4ccccc4)cc(=O)[nH]3)nc2c1 | 107.5 | nt | 89.4* | 34.1 | -14.2 | i | 37.5*
CCN1CCN(Cc2ccc(NC(=O)c3cc(NC(=O)c4ccc5n[nH]nc5c4)cc(OC)c3)cc2C(F)(F)F)CC1 | 3.8 | nt | 0.1 | -4.5 | -4.4 | 21.8 | nt
SMILES | TAG inh | APP 5UTR inh | Jurkat NFkB inh | Hep lipid drop | 697 NFkB inh | aSyn 5UTR inh | Jurkat NFkB conf
COc1ccc(CCNC(=O)c2ccc3ccccc3n2)cc1OC | -3.4 | 9.7 | -0.9 | 2.0 | 7.1 | 6.8 | nt
Cc1cnc(C(=O)Nc2ccc(N3CCN(C(=O)OC(C)(C)C)CC3)cc2)cn1 | 10.8 | -3.0 | 63.9* | -8.0 | -70.0 | -88.5 | 32.8
CC(C)(C)c1ccc(C(=O)Nc2ccc(Cl)cc2)cc1 | nt | -125.6 | -161.4 | -20.4 | -188.0 | -109.9 | -115.7
COc1nc(-c2cccs2)cc(-c2ccc(C)cc2)c1C#N | nt | 6.6 | 57.0* | nt | -28.7 | 28.9 | 19.4
COc1ccc(C(=O)NC(=O)COC(=O)C2COc3ccccc3O2)cc1 (stereo unspecified) | -11.6 | 13.0 | -2.5 | -0.7 | -7.7 | -8.1 | nt
O/N=C1\CCCc2c1nc(-c1ccccc1F)n2O | 15.6 | nt | 4.5 | 13.8 | -0.4 | -5.7 | nt
CSCC[C@H](NC(=O)[C@@H]1Cc2c([nH]c3ccccc23)C2c3ccccc3C(=O)N21)C(=O)NCC1CCCO1 (stereo partly specified) | nt | nt | -1.8 | -9.1 | 10.3 | 13.0 | nt
Cc1nnn(-c2nonc2N)c1C(=O)N/N=C/c1cccc2ccccc12 | nt | -3.6 | -3.5 | 2.3 | 19.4 | 5.8 | nt
CC1=C(C(=O)Nc2cc(C(=O)N3CCN(c4ccc(Cl)cc4)CC3)ccc2C)SCCO1 | 6.8 | nt | nt | nt | nt | nt | nt
O=C(NCc1ccc(Cl)cc1)c1cc(S(=O)(=O)N2CCCCC2)c[nH]1 | 2.8 | nt | 0.6 | -10.2 | 4.8 | 13.4 | nt
O=C(N/N=C/c1ccco1)c1ccc(N2CCCC2=O)cc1 | nt | -11.1 | 6.9 | 6.7 | -9.1 | -44.4 | nt
CCN(Cc1ccncc1)Cc1ccc(Br)cc1 | 1.0 | nt | -7.5 | 0.4 | 10.3 | 10.8 | nt
CC(=O)c1c(C(C)=O)c(C)n(-c2ccc(N)c(C)c2)c1C | -5.5 | -4.1 | 13.5 | -0.1 | -4.9 | -24.0 | nt
COc1cccc(N2CCN(C(=O)c3cn(Cc4ccccc4)nc3-c3cccnc3)CC2)c1 | 23.7 | nt | 60.5* | nt | -45.5 | nt | 40.4
COC(=O)C1C(=O)c2c([nH]c(C(=O)OC3CCCC3C)c2C)CC1C (stereo unspecified) | nt | -156.6 | -180.2 | 16.9 | -161.2 | -168.2 | -112.0
CCN1/C(=C/c2ccc3cc(C)ccc3[n+]2CC)Sc2ccc3sccc3c21 | -108.6 | nt | 92.2* | nt | -13.4 | 130.8* | 64.5*
COc1ccc(NS(=O)(=O)c2cccc(C(=O)N/N=C/c3ccc(O)cc3)c2)cc1 | -16.1 | 8.1 | 2.3 | 8.7 | 20.7 | 15.7 | nt
CCOC(=O)C1(C)CCCN(C(=O)c2c(-c3ccccc3)noc2C)C1 (stereo unspecified) | -4.7 | nt | nt | nt | nt | nt | nt
COC(=O)c1c(NC(=O)c2ccc([N+](=O)[O-])o2)sc2c1CCN(C(C)C)C2 | 58.9* | nt | 66.5* | -61.7 | -85.6 | 104.9* | 43.2
Cc1cc(NC(=O)CSc2nnc(-c3ccccc3)c(-c3ccccc3)n2)no1 | 6.4 | 62.7* | 59.9* | 39.1 | 4.0 | 38.9 | 12.9
Cc1ccc(C(=O)O/N=C(\N)c2ccccn2)c(Cl)c1 | nt | nt | 65.2* | -0.2 | -7.5 | 107.6* | 79.2*
COc1ccc(C(=O)/C=C2/c3ccccc3CC(C)(C)N2C)cc1 | nt | 47.9* | 61.2* | nt | -48.1 | -18.6 | -8.7

Screening data deposited in PubChem BioAssay by several laboratories.
